Assay outcomes: PubChem BioAssay, several laboratories
The list is not random: actives were taken first. Their share in the collection is about 5.6%.
aDG glyco act: activators of alpha-DG glycosylation, primary screen, uHTS, Pro5-aDG cells, AlphaScreen | alpha-DG glycosylation AlphaScreen (IIH6); 0% Pro5, 100% B10-LARGE cell signal | activation, % at 10 µM | 360,000 tested, 0.22% active | AID 624168, 2012;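 active means activation of at least 8% versus controls, or a plate z-score of at least 8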;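 further: Pro5 are CHO cells carrying HIG-tagged alpha-DG that lacks glycosylation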
UPR CHOP act: activators of apoptotic CHOP UPR arm, primary screen, cell-based, CHO-CHOP luciferase reporter, luminescence, uHTS. UPR activation; percent of tunicamycin response over DMSO baseline. activation, % at 10 µM. 330,000 tested, 0.34% active. AID 449763, 2010;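 active means at 10 µM dose, activation of 40% or more, normalized to positive control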
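Dosing – one dose, 10 µM in 0.5% DMSO · System – CHO-CHOP cells, stable luciferase reporter of PERK-eIF2a-CHOP signalling · Input – 500 cells/well · Control set – tunicamycin 10 µg/mL final as positive, DMSO-only wells as negative · Timing – 6 h compound treatment, 37 °C · Measure – % activation vs tunicamycin · Technique – luminescence read with Steady-Glo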
UPR XBP1 act: activators of adaptive XBP1 UPR arm, primary screen, cell-based, CHO-XBP1 luciferase reporter, luminescence, uHTS. IRE1-XBP1 UPR activation; percent of tunicamycin response, DMSO as zero. activation, % at 20 µM. 330,000 tested, 0.33% active;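 active means versus positive control, 20 µM dose yields 30% or more activation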
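incubation = overnight seeding at 37 °C, 6 h compound treatment at 37 °C | assay system = CHO-XBP1 cells stably carrying IRE1-XBP1-driven luciferase reporter | input = 1000 cells per well | detection = luciferase luminescence | dosing = single point, 20 µM final compound, 1% DMSO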
MPTP inh: mitochondrial permeability transition pore inhibitors, primary screen, biochemical, isolated mouse mitochondria, absorbance | 360,000 tested, 1.4% active | inhibition, % at 10 µM | AID 602449, 2012 | Ca2+ swelling absorbance, 30 min;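 active means inhibition of 50% or more, scaled per plate between neutral and stimulator controls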
GRIN3A LBD mod: binders of NR3A ligand-binding domain, primary screen, biophysical, differential scanning fluorimetry, uHTS; 340,000 tested, 2.5% active; NR3A LBD differential scanning fluorimetry, Tm shift; 0% = protein alone, 100% = glycine-bound protein; Glutamate receptor ionotropic, NMDA 3A (GRIN3A) ligand-binding domain; Tm shift relative to glycine control, % at 25 µM; AID 1259313, 2017;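 active means melting temperature shift of at least 10% of the positive control shift, at one fixed dose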
CHOP inhibitor: inhibitors of CHOP promoter induction, primary screen, cell-based, unfolded protein response, luciferase reporter; CHO-K1 CHOP-promoter luciferase, tunicamycin-induced, 15-18 h; inhibition, % at 10 µM; 220,000 tested, 3.8% active; AID 2732, 2010;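 active means compounds that reduced the stress-induced luciferase reporter signal by more than about 70% of percent inhibition, limit read from the data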
MPTP counter: fluorescence retest of MPTP screen hits in isolated mitochondria, single concentration | shares compounds with MPTP inh | membrane potential, Rhodamine 123 fluorescence | inhibition, % at 10 µM | 5,000 tested, 78% active | AID 624504, 2012; in the data active means inhibition above about 22%
MPTP abs DR: mitochondrial permeability transition pore inhibitors, dose response, biochemical, absorbance, uHTS hits; shares compounds with MPTP inh; isolated mitochondria swelling; IC50, µM; 780 tested, 58% active; in the data active means IC50 below about 20 µM
MPTP counter DR: fluorescent counter-screen in isolated mitochondria, dose response, counter-screen for MPTP inhibitor project, biochemical, fluorescence, uHTS hits | shares compounds with MPTP inh | isolated mitochondria counterscreen, fluorescence read-out | IC50, µM | 780 tested, 49% active | AID 651564, 2012; in the data active means IC50 below about 80 µM
A number is an active result; i = inactive; nt = no result shown.

SMILES	aDG glyco act	UPR CHOP act	UPR XBP1 act	MPTP inh	GRIN3A LBD mod	CHOP inhibitor	MPTP counter	others
Cc1ccc(S(=O)(=O)Nc2ccc3nc(N)sc3c2)cc1	i	i	i	85	i	i	38
COc1ccc(CCNC(=O)C2CCN(Cc3nc(-c4cccc(Cl)c4)oc3C)CC2)cc1OC	i	i	i	52	i	i	i	MPTP abs DR=18;MPTP counter DR=37
O=C(OCCNc1nc(-c2ccccc2)nc2ccccc12)c1cccnc1	i	i	i	i	i	i	nt
CN(Cc1ccc(F)cc1)S(=O)(=O)c1nnc(NC(=O)c2ccccc2)s1	i	i	i	51	i	nt	86
COCCCN(C(=S)Nc1cc(Cl)cc(Cl)c1)C(C)c1ccncc1 (stereo unspecified)	i	i	i	93	i	i	99
COc1ccccc1NC(=O)Cn1c(C)cc(=O)c2cccc(OC)c21	i	i	i	70	i	i	55
OCCN1CCN(CCCN2c3ccccc3Sc3ccc(Cl)cc32)CC1	i	i	i	53	i	i	i
O=c1/c(=C/c2ccccn2)sc2n1CN(c1ccccc1)CN=2	i	i	i	i	i	i	nt
CC1=NN(c2ccccc2)C(=O)/C1=C/c1c(O)n(-c2ccc(F)cc2)[nH]c1=O	i	i	i	61	11	i	i
Cc1nnc(N/N=C/c2cc([N+](=O)[O-])c(N3CCC(C)CC3)cc2N2CCC(C)CC2)n1N	i	i	i	83.2	i	i	65.8
Cc1ccc(Cl)c(OCCN2CCc3ccccc3C2)c1	i	i	i	i	i	nt	nt
COCCn1c(SCC(=O)Nc2cccnc2Cl)nc2cc(Cl)ccc2c1=O	i	i	i	i	i	nt	nt
N#CC1=C(N)NC(SCc2ccc(Cl)cc2)=C(C#N)C12CCCCC2	i	i	i	i	i	i	nt
Cc1cc(/C=C2/SC(=S)N(c3ccc([N+](=O)[O-])cc3)C2=O)c(C)n1-c1cccnc1	i	i	i	95	i	71	95
Cc1noc(-c2ccccc2)c1NC(=O)Nc1ccc(Cl)cc1	i	i	i	84	i	i	97
Cc1ccc(-c2nnc(NCc3ccccc3)c3ccccc23)cc1	i	i	i	65	i	i	85
Nc1nonc1-n1nnc(C(=O)N/N=C/c2ccccn2)c1CNc1ccccc1	i	i	i	i	i	nt	nt
OCCN1CCN(CC/C=C2/c3ccccc3Sc3ccc(Cl)cc32)CC1	i	i	i	94	i	nt	i
COc1ccc(NC(=O)NC23CC4(C)CC(C)(CC(C)(C4)C2)C3)cc1OC	i	i	i	76.5	i	i	50.8
O=C(CSc1nnc(-c2ccc(O)cc2)o1)Nc1ccc2c(c1)OCCO2	i	i	i	i	i	i	nt
CC(C)(C)OC(=O)NCc1ccc(NC(=O)c2nc[nH]c2C(=O)NCCCNC(=O)c2[nH]cnc2C(=O)Nc2ccc(CNC(=O)OC(C)(C)C)cc2)cc1	i	i	i	i	i	nt	nt
CC(=O)Nc1ccc(C(=O)Nc2cccc(S(=O)(=O)N(C)c3ccccc3)c2)cc1	i	i	i	i	i	nt	nt
COc1ccc(CN(C)S(=O)(=O)c2nnc(NC(=O)c3cccc(F)c3)s2)cc1	i	i	i	54	i	nt	81
Fc1cccc(NC(=S)Nc2ccc(Br)cc2)c1	i	i	i	110.2	27.3	i	96.1
CCCC1=NN(c2ccc([N+](=O)[O-])cc2)C(=O)/C1=C\N(C)C	i	i	i	78	i	i	26
SMILES	aDG glyco act	UPR CHOP act	UPR XBP1 act	MPTP inh	GRIN3A LBD mod	CHOP inhibitor	MPTP counter	others
CN(C)CCCN1c2ccccc2Sc2ccc(Cl)cc21	i	i	i	91	i	i	i	MPTP abs DR=5;MPTP counter DR=i
CCOC(=O)c1cc2sc(C)cc2n1CC(=O)Nc1ccc2c(c1)OCCO2	i	i	i	i	i	i	nt
COCCNC(=O)c1cccc(OC2CCN(Cc3ccc(OC(F)F)cc3)CC2)c1	i	i	i	i	i	nt	nt
CN1CCN(c2ccc(NC(=S)NC(=O)c3cccc4c(Cl)cccc34)cc2)CC1	i	i	i	91	i	nt	i
CCCc1cc(=O)oc2cc(OC(C)C(=O)NC3CC(C)(C)NC(C)(C)C3)ccc12 (stereo unspecified)	i	i	i	i	i	nt	nt
Cc1nc2ccc(-c3nc4ccccc4o3)cc2[nH]1	i	i	i	i	i	i	nt
CCOc1cc(CNCCO)cc(Br)c1OCc1ccccc1Cl	i	i	i	82	i	85	20
CC(O)CNCCCOc1ccc(Cl)cc1C(C)(C)C (stereo unspecified)	i	i	i	74	i	i	i	MPTP abs DR=5;MPTP counter DR=i
COc1cccc(/C=C/C(=O)OCC(=O)NC2CCCCCC2)c1	i	nt	nt	i	nt	nt	nt
COC(=O)CS(=O)(=O)c1ccsc1C(=O)Nc1ccc(F)cc1	i	i	i	i	i	i	nt
CCCCc1cc(=O)oc2c(C)c(OCC(=O)N3C[C@H]4C[C@@H](C3)c3cccc(=O)n3C4)ccc12	i	i	i	i	i	nt	nt
O=[N+]([O-])c1cc2c(cc1/C=N/NS(=O)(=O)c1ccc(Br)cc1)OCO2	i	i	i	i	i	i	nt
O=C(NNC(=O)c1ccncc1)Nc1ccc(Br)cc1	i	nt	nt	87	14	nt	102
CCC(C)NC(=O)CCn1ccc2cc(S(=O)(=O)N3CCCC3)ccc21 (stereo unspecified)	i	i	i	i	i	nt	nt
CCCCCOc1ccc(Br)cc1CSC(=N)N	i	nt	nt	68.2	i	83.9	105.3
Cc1cccc(C)c1-n1c(C)cc(/C=N/NC(=O)CSc2ncccn2)c1C	i	i	i	89	i	i	i	MPTP abs DR=i;MPTP counter DR=50
O=C(c1cc(COc2ccc(F)cc2Cl)on1)N1CCC(OCc2cccnc2)CC1	i	i	i	68	i	i	23
Cc1csc(=O)n1CCC(=O)N(C)Cc1c(F)cccc1Cl	i	i	i	i	i	nt	nt
O=C(Cc1ccc(Cl)cc1)OCC(=O)N1CCCCCC1	i	i	i	i	i	nt	nt
